The results in this text go back to ChEMBL document CHEMBL1127816, “Synthesis and antiestrogenic activity of diaryl thioether derivatives” (1994).

In experiment [1] the target is T1, Estrogen receptor (Homo sapiens) (UniProt Q92731+P03372). Briefly: Ability to inhibit E2-induced proliferation of ZR-75-1 cells at a dose of 1 uM. It counts as functional, cell-based. Summed up: (§1)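 ZR-75-1 cells (passages 90-96, kept in phenol-red-free RPMI-1640 with 10 nM E2) were plated at 10 000 cells/dish in SD medium (5% dextran-charcoal FBS, insulin) and allowed to adhere for 3 days. They were then treated for 9 days at 37 °C with compound (1 uM, ethanol vehicle 0.1%) plus E2 0.1 nM, with medium changed every 2-3 days. Read-out was DNA content. % inhibition = 100 − [(D−B)/(C−A)]×100. Done in triplicate.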

In experiment [2] the target is T1, Estrogen receptor (Homo sapiens). Briefly: Ability to stimulate the basal cell proliferation of ZR-75-1 cells at a dose of 1 uM. It counts as functional, cell-based. Put shortly:
(§2)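 ZR-75-1 cells were plated at 10 000 cells/dish in phenol-red-free SD medium (5% dextran-charcoal FBS) and allowed to adhere for 3 days. Compound was added at 1 uM without E2 (controls received 0.1% ethanol). Cells were incubated for 9 days at 37 °C with medium renewed every 2-3 days. Basal proliferation was read as DNA content (ng/dish). Done in triplicate.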

Experiment [3] in a line: Antiestrogenic activity against Estradiol (E2) induced cell proliferation. On the set-up: concentration or dose not given beside the values.
The target in experiment [4] is T2, Estrogen receptor (Rattus norvegicus) (UniProt P06211+Q62986). Briefly: Relative binding affinity (RBA) on estrogen receptor was measured by in vitro using cytosol from the immature rat uterus; N means no binding observed. The class given is protein assay. Put shortly: (§3)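 Competitive displacement of [3H]estradiol from estrogen receptor. Incubation was 3 h at 25 °C. Nonspecific binding was defined with 1000 nM unlabeled estradiol. RBA = 100 × IC50(estradiol)/IC50(compound), with estradiol set at 100%.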

For experiment [5], the target named is T2, Estrogen receptor (Rattus norvegicus). Briefly: Relative binding affinity (RBA) on estrogen receptor was measured by in vitro using cytosol from the immature rat uterus. The class given is protein assay. Put shortly: as §3
Experiment [6] in a line: Compound was tested for percent inhibition of the Estradiol (E2) induced cell proliferation. Details: concentration or dose not given beside the values.
Experiment [7] has as its system ZR-75-1. Briefly: (§4) Inhibition of E2-induced proliferation of ZR-75-1 cells at 1 uM. It counts as functional, Homo sapiens. Put shortly:
as §1

For experiment [8], the system named is ZR-75-1. The description is as §4. It counts as functional, Homo sapiens. Summed up: as §1
This is another data set of the same source.

For experiment [9], the system named is ZR-75-1. Briefly: Stimulation of basal cell proliferation of ZR-75-1 cells at 1 uM. It counts as functional, Homo sapiens. Put shortly: as §2
Experiment [10] is described as follows: Percent inhibition of Estradiol (E2) induced cell proliferation. On the set-up: scale not given: the % may be the effect or the level left.

Active and inactive are the calls of the source. The rule behind the calls is not given here.

`CCCCN(C)C(=O)CCCCCCCCCCSC(Cc1ccc(OCc2ccccc2)cc1)c1ccc(OC)cc1` (stereo not drawn) displayed a DNA content per dish (cell proliferation) ((ng of DNA) dish-1) in experiment [1] of 1120. In [2], this compound showed a Binding ((ng of DNA) dish-1) of 749. This compound also displayed an Activity in experiment [3] of 42%.

With `CCCCN(C)C(=O)CCCCCCCCCCCSC(Cc1ccc(OC)cc1)c1ccc(OC)cc1` (stereo not drawn), the “relative binding affinity (RBA)” value in experiment [4] is “inactive”. This compound also had a DNA content per dish (cell proliferation) ((ng of DNA) dish-1) in experiment [1] of 1350. In [2], the Binding ((ng of DNA) dish-1) worked out at 800. The Activity in experiment [3] came out at 13%.

On to `CCCCN(C)C(=O)CCCCCCCSC(Cc1ccc(OCc2ccccc2)cc1)c1ccc(OC)cc1` (stereo not drawn), for which the “relative binding affinity (RBA)” value in experiment [4] is “inactive”. Moreover, in [1], the DNA content per dish (cell proliferation) ((ng of DNA) dish-1) was 1070. Also, the Binding ((ng of DNA) dish-1) in experiment [2] was determined as 791. In experiment [3], this compound gave an Activity of 56%.

`CCCCN(C)C(=O)CCCCCCCSC(Cc1ccc(O)cc1)c1ccc(O)cc1` (stereo not drawn) displayed an RBA in [5] of 0.01%. The DNA content per dish (cell proliferation) ((ng of DNA) dish-1) in [1] worked out at 2070. Also, in experiment [2], the Binding ((ng of DNA) dish-1) came out at 1410. For the same compound, the Activity in experiment [6] is 44%.

With `CCCCN(C)C(=O)CCCCCCCCCCSC(Cc1ccc(O)cc1)c1ccc(OC)cc1` (stereo not drawn), the “relative binding affinity (RBA)” value in [4] is “inactive”. The compound further had a DNA content per dish (cell proliferation) ((ng of DNA) dish-1) in experiment [1] of 1320. For the same compound, in experiment [2], the Binding ((ng of DNA) dish-1) was found to be 733. For the same compound, in experiment [3], the Activity was determined as 8%.

For the compound `OCCCCCCCCCCCSC(Cc1ccc(O)cc1)c1ccc(O)cc1` (stereo not drawn), the RBA in [5] was 0.02%. The compound further came in with a DNA content per dish (cell proliferation) ((ng of DNA) dish-1) in experiment [1] of 2230. The same compound yielded a Binding ((ng of DNA) dish-1) in experiment [2] of 1540. In [6], this compound yielded an Activity of 42%.

As to `CCCCN(C)C(=O)CCSC(Cc1ccc(O)cc1)c1ccc(O)cc1` (stereo not drawn), the RBA in experiment [5] was 0.01%. This compound came in with a DNA content per dish (cell proliferation) ((ng of DNA) dish-1) in [1] of 2600. Moreover, the Binding ((ng of DNA) dish-1) in experiment [2] is 1890. Further, the Activity in experiment [6] came out at 40%.

Regarding `CCCCN(C)C(=O)CCCCCCCCCCC1Cc2cc(O)ccc2[C@H]2CC[C@]3(C)[C@@H](O)[C@H](Cl)C[C@H]3[C@H]12` (stereo partly drawn), the RBA in [5] was determined as 1.2%. In addition, the Binding with ZR-75-1 [7] is 1403 (ng of DNA) dish-1; with ZR-75-1 [8] it was 662 (ng of DNA) dish-1; with ZR-75-1 [9], 679 (ng of DNA) dish-1. In addition, the Activity turned out to be 103% in [3] and 94% in [6].

As for `CCCCN(C)C(=O)CCSC(Cc1ccc(OCc2ccccc2)cc1)c1ccc(OC)cc1` (stereo not drawn), the “relative binding affinity (RBA)” value in experiment [4] was “inactive”. For the same compound, the DNA content per dish (cell proliferation) ((ng of DNA) dish-1) in experiment [1] came out at 1020. Also, in experiment [2], the Binding ((ng of DNA) dish-1) was determined as 789. The compound also gave an Activity in [3] of 64%.

For the compound `COc1ccc(C(Cc2ccc(O)cc2)SCCCCCCCCCCCO)cc1` (stereo not drawn), in [5], the RBA came to 0.02%. The DNA content per dish (cell proliferation) ((ng of DNA) dish-1) in [1] amounted to 1280. The Binding ((ng of DNA) dish-1) in experiment [2] amounted to 839. In experiment [6], this compound registered an Activity of 31%.

Consider `CCCCN(C)C(=O)CCCCCSC(Cc1ccc(O)cc1)c1ccc(O)cc1` (stereo not drawn), for which the RBA in [5] worked out at 0.01%. Moreover, in experiment [1], the DNA content per dish (cell proliferation) ((ng of DNA) dish-1) is 2050. In [2], this compound returned a Binding ((ng of DNA) dish-1) of 1440. Moreover, in [10], the Activity worked out at 49%.

Consider `CCCCN(C)C(=O)CCCCCCCSC(Cc1ccc(OC)cc1)c1ccc(OC)cc1` (stereo not drawn), for which the “relative binding affinity (RBA)” value in experiment [4] is “inactive”. For the same compound, the DNA content per dish (cell proliferation) ((ng of DNA) dish-1) in experiment [1] was found to be 1150. This compound had a Binding ((ng of DNA) dish-1) in experiment [2] of 746. In [3], this compound registered an Activity of 36%.

Consider `CCCCN(C)C(=O)CCSC(Cc1ccc(OC)cc1)c1ccc(OC)cc1` (stereo not drawn), for which the “relative binding affinity (RBA)” value in [4] is “inactive”. Also, the DNA content per dish (cell proliferation) ((ng of DNA) dish-1) in [1] worked out at 1010. The compound also gave a Binding ((ng of DNA) dish-1) in experiment [2] of 741. In experiment [3], this compound yielded an Activity of 57%.

In the case of `COc1ccc(C(Cc2ccc(OCc3ccccc3)cc2)SCCCCCCCCCCCO)cc1` (stereo not drawn), the “relative binding affinity (RBA)” value in experiment [4] is “inactive”. Also, the DNA content per dish (cell proliferation) ((ng of DNA) dish-1) in [1] is 1100. This compound also yielded a Binding ((ng of DNA) dish-1) in experiment [2] of 725. In experiment [3], this compound gave an Activity of 41%.

`CCCCN(C)C(=O)CCSC(Cc1ccc(O)cc1)c1ccc(OC)cc1` (stereo not drawn) registered an RBA in [5] of 0.01%. This compound came in with a DNA content per dish (cell proliferation) ((ng of DNA) dish-1) in experiment [1] of 902. In experiment [2], the Binding ((ng of DNA) dish-1) came out at 684. In experiment [3], the Activity was 66%.

In the case of `CCCCN(C)C(=O)CCCCCCCCCCCSC(Cc1ccc(O)cc1)c1ccc(OC)cc1` (stereo not drawn), the “relative binding affinity (RBA)” value in experiment [4] is “inactive”. The compound also yielded a DNA content per dish (cell proliferation) ((ng of DNA) dish-1) in [1] of 1090. In addition, the Binding ((ng of DNA) dish-1) in [2] stood at 807. In [3], this compound showed an Activity of 55%.

Turning to `CCCCN(C)C(=O)CCCCCCCCCCSC(Cc1ccc(O)cc1)c1ccc(O)cc1` (stereo not drawn), the RBA in experiment [5] is 0.01%. Moreover, the DNA content per dish (cell proliferation) ((ng of DNA) dish-1) in [1] was 1390. This compound also displayed a Binding ((ng of DNA) dish-1) in experiment [2] of 1150. The same compound showed an Activity in experiment [6] of 80%.

For `CCCCN(C)C(=O)CCCCCCCSC(Cc1ccc(O)cc1)c1ccc(OC)cc1` (stereo not drawn), the RBA in experiment [5] amounted to 0.05%. Besides, the DNA content per dish (cell proliferation) ((ng of DNA) dish-1) in [1] was 915. Further, the Binding ((ng of DNA) dish-1) in experiment [2] came to 698. The same compound gave an Activity in experiment [3] of 66%.
